Assay results published in ChEMBL document CHEMBL3112490, “Ionic liquid mediated synthesis of mono- and bis-spirooxindole-hexahydropyrrolidines as cholinesterase inhibitors and their molecular docking studies” (Bioorg Med Chem, 2014).

Columns and labels:
[1] = Selectivity ratio of IC50 for equine serum BChE to IC50 for AChE (unknown origin)
[2] = Selectivity index, ratio of IC50 for AChE (unknown origin) to IC50 for equine serum BChE
[3] = target: T1, Cholinesterase (Equus caballus, UniProt P81908); assay: Inhibition of equine serum BChE using S-butyrylthiocholine chloride as substrate preincubated for 15 mins followed by substrate addition by Ellman's method
T1 sequence (P81908 whole entry): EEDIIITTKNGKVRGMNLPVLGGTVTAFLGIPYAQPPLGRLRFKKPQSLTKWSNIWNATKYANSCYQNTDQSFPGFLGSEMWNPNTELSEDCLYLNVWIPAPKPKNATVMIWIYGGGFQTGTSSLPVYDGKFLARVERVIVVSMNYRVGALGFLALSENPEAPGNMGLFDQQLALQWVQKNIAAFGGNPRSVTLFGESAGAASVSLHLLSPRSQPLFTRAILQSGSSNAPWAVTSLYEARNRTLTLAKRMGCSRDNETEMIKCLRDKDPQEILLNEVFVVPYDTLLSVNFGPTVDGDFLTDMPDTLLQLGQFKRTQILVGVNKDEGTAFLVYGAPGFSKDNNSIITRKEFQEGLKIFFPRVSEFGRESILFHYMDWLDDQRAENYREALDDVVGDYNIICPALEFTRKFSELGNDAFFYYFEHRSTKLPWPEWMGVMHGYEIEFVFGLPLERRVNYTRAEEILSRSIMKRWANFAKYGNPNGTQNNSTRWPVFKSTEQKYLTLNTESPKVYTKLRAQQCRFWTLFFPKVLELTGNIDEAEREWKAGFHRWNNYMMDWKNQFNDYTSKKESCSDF
Procedure, shortened: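 Modified Ellman assay with equine serum BChE in 0.1 M sodium phosphate, pH 8. Enzyme preincubated with sample (DMSO, 1% final) for 15 min at 25 °C. DTNB (10 mM stock) then added, followed by S-butyrylthiocholine chloride (14 mM stock). Triplicates, blank-corrected; % inhibition calculated relative to control.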

[4] = target: T2, Acetylcholinesterase (Homo sapiens, UniProt P22303); assay: Inhibition of AChE (unknown origin) using acetylthiocholine iodide as substrate preincubated for 15 mins followed by substrate addition by Ellman's method
T2 sequence (P22303 whole entry): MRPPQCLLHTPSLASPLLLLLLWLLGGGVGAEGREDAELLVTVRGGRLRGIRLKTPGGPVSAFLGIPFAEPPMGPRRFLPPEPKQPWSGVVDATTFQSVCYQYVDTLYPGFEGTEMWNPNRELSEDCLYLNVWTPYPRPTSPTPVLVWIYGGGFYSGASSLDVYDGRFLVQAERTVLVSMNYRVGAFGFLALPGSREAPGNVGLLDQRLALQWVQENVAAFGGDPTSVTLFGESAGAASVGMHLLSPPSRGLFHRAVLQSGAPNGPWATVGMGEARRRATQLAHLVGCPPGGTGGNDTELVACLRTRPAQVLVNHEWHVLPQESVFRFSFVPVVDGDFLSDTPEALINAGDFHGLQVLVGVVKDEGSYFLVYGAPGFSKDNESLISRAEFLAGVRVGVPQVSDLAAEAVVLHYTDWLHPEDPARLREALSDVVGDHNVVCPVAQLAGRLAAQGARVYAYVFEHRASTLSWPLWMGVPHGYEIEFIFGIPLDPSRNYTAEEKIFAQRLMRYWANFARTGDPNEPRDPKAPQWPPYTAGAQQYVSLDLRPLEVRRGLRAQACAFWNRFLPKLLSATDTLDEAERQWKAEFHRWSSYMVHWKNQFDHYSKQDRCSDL

[5] = target: T2, Acetylcholinesterase; assay: Competitive inhibition of AChE (unknown origin) using acetylthiocholine iodide as substrate by Dixon plot analysis
Procedure, shortened: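 Ellman kinetics on AChE, added as a 0.09 units/mL solution, in pH 8 phosphate buffer with a 15 min 25 °C preincubation. Inhibitor at 0, 0.70 and 1.40 µM; acetylthiocholine iodide at 1, 2, 4 and 8 mM; DTNB detection at 412 nm. Mode, Km and Vmax from Lineweaver–Burk plots; Ki from Dixon plot.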

[6] = target: T1, Cholinesterase; assay: Mixed-type inhibition of equine serum BChE using S-butyrylthiocholine chloride as substrate by Dixon plot analysis
Procedure, shortened: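 Equine serum BChE run in the same Ellman kinetic format, pH 8, with a 15 min 25 °C preincubation. Inhibitor at 0, 0.90 and 1.81 µM; S-butyrylthiocholine chloride at 1, 2, 4 and 8 mM; read at 412 nm. Inhibition mode, Km and Vmax taken from Lineweaver–Burk plots; Ki from Dixon plot.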

| Structure (SMILES) | Ratio IC50 [1] | Ratio IC50 [2] | IC50 [3] [µM] | IC50 [4] [µM] | Ki [5] [µM] | Ki [6] [µM] |
| --- | --- | --- | --- | --- | --- | --- |
| C=CC(=O)N1C/C(=C\c2ccc(Cl)cc2)C(=O)[C@@]2(C1)[C@H](c1ccc(Cl)cc1)CN(C)[C@]21C(=O)Nc2ccccc21 (racemic) | 0.81 | 1.24 | 6.77 | 8.4 |  |  |
| C=CC(=O)N1C/C(=C\c2ccc(C)cc2)C(=O)[C@@]2(C1)[C@H](c1ccc(C)cc1)CN(C)[C@]21C(=O)Nc2ccccc21 (racemic) | 1.24 | 0.81 | 9.28 | 7.49 |  |  |
| C=CC(=O)N1C/C(=C\c2cccc([N+](=O)[O-])c2)C(=O)[C@@]2(C1)[C@H](c1cccc([N+](=O)[O-])c1)CN(C)[C@]21C(=O)Nc2ccccc21 (racemic) | 1.45 | 0.69 | 7.74 | 5.34 |  |  |
| COc1ccccc1/C=C1\CN(C(=O)[C@@H]2CCN(C)[C@]23C(=O)Nc2ccccc23)C[C@]2(C1=O)[C@H](c1ccccc1OC)CN(C)[C@]21C(=O)Nc2ccccc21 (racemic) | 2.2 | 0.45 | 10.4 | 4.73 |  |  |
| Cc1ccc(/C=C2\CN(C(=O)[C@@H]3CCN(C)[C@]34C(=O)Nc3ccccc34)C[C@]3(C2=O)[C@H](c2ccc(C)cc2)CN(C)[C@]32C(=O)Nc3ccccc32)cc1 (racemic) | 1.47 | 0.68 | 11.3 | 7.67 |  |  |
| CN1CC[C@@H](C(=O)N2C/C(=C\c3ccc(F)cc3)C(=O)[C@@]3(C2)[C@H](c2ccc(F)cc2)CN(C)[C@]32C(=O)Nc3ccccc32)[C@@]12C(=O)Nc1ccccc12 (racemic) | 3.33 | 0.3 | 7.82 | 2.35 | 2.01 |  |
| C=CC(=O)N1C/C(=C\c2ccccc2OC)C(=O)[C@@]2(C1)[C@H](c1ccccc1OC)CN(C)[C@]21C(=O)Nc2ccccc21 (racemic) | 1.03 | 0.97 | 4.22 | 4.1 |  |  |
| C=CC(=O)N1C/C(=C\c2ccc(F)cc2)C(=O)[C@@]2(C1)[C@H](c1ccc(F)cc1)CN(C)[C@]21C(=O)Nc2ccccc21 (racemic) | 0.43 | 2.3 | 3.39 | 7.8 |  |  |
| CN1CC[C@@H](C(=O)N2C/C(=C\c3ccc(Cl)cc3)C(=O)[C@@]3(C2)[C@H](c2ccc(Cl)cc2)CN(C)[C@]32C(=O)Nc3ccccc32)[C@@]12C(=O)Nc1ccccc12 (racemic) | 1.54 | 0.65 | 9.44 | 6.14 |  |  |
| CN1CC[C@@H](C(=O)N2C/C(=C\c3cccc([N+](=O)[O-])c3)C(=O)[C@@]3(C2)[C@H](c2cccc([N+](=O)[O-])c2)CN(C)[C@]32C(=O)Nc3ccccc32)[C@@]12C(=O)Nc1ccccc12 (racemic) | 5 | 0.2 | 12.3 | 2.47 |  |  |
| CN1CC[C@@H](C(=O)N2C/C(=C\c3ccccc3Cl)C(=O)[C@@]3(C2)[C@H](c2ccccc2Cl)CN(C)[C@]32C(=O)Nc3ccccc32)[C@@]12C(=O)Nc1ccccc12 (racemic) | 1.81 | 0.55 | 9.38 | 5.19 |  |  |
| C=CC(=O)N1C/C(=C\c2ccccc2C)C(=O)[C@@]2(C1)[C@H](c1ccccc1C)CN(C)[C@]21C(=O)Nc2ccccc21 (racemic) | 0.97 | 1.03 | 3.86 | 3.97 |  |  |
| C=CC(=O)N1C/C(=C\c2ccccc2Cl)C(=O)[C@@]2(C1)[C@H](c1ccccc1Cl)CN(C)[C@]21C(=O)Nc2ccccc21 (racemic) | 0.82 | 1.22 | 4.2 | 5.12 |  |  |
| CN1CC[C@@H](C(=O)N2C/C(=C\c3ccc(Cl)cc3Cl)C(=O)[C@@]3(C2)[C@H](c2ccc(Cl)cc2Cl)CN(C)[C@]32C(=O)Nc3ccccc32)[C@@]12C(=O)Nc1ccccc12 (racemic) | 4.05 | 0.25 | 17.9 | 4.42 |  |  |
| CN1CC[C@@H](C(=O)N2C/C(=C\c3ccccc3F)C(=O)[C@@]3(C2)[C@H](c2ccccc2F)CN(C)[C@]32C(=O)Nc3ccccc32)[C@@]12C(=O)Nc1ccccc12 (racemic) | 1.2 | 0.83 | 7.44 | 6.18 |  |  |
| C=CC(=O)N1C/C(=C\c2ccccc2)C(=O)[C@@]2(C1)[C@H](c1ccccc1)CN(C)[C@]21C(=O)Nc2ccccc21 (racemic) | 0.86 | 1.16 | 7.52 | 8.74 |  |  |
| CN1CC[C@@H](C(=O)N2C/C(=C\c3cccc4ccccc34)C(=O)[C@@]3(C2)[C@H](c2cccc4ccccc24)CN(C)[C@]32C(=O)Nc3ccccc32)[C@@]12C(=O)Nc1ccccc12 (racemic) | 3.88 | 0.26 | 19.1 | 4.93 |  |  |
| Cc1ccccc1/C=C1\CN(C(=O)[C@@H]2CCN(C)[C@]23C(=O)Nc2ccccc23)C[C@]2(C1=O)[C@H](c1ccccc1C)CN(C)[C@]21C(=O)Nc2ccccc21 (racemic) | 1.33 | 0.75 | 12.5 | 9.43 |  |  |
| C=CC(=O)N1C/C(=C\c2ccccc2F)C(=O)[C@@]2(C1)[C@H](c1ccccc1F)CN(C)[C@]21C(=O)Nc2ccccc21 (racemic) | 0.47 | 2.14 | 3.21 | 6.88 |  | 6.76 |
| C=CC(=O)N1C/C(=C\c2ccc(Cl)cc2Cl)C(=O)[C@@]2(C1)[C@H](c1ccc(Cl)cc1Cl)CN(C)[C@]21C(=O)Nc2ccccc21 (racemic) | 0.87 | 1.15 | 5.32 | 6.14 |  |  |
| CN1CC[C@@H](C(=O)N2C/C(=C\c3ccccc3)C(=O)[C@@]3(C2)[C@H](c2ccccc2)CN(C)[C@]32C(=O)Nc3ccccc32)[C@@]12C(=O)Nc1ccccc12 (racemic) | 3.55 | 0.28 | 9.34 | 2.63 |  |  |
| C=CC(=O)N1C/C(=C\c2cccc3ccccc23)C(=O)[C@@]2(C1)[C@H](c1cccc3ccccc13)CN(C)[C@]21C(=O)Nc2ccccc21 (racemic) | 1.17 | 0.86 | 8.85 | 7.59 |  |  |
